Test results taken from ChEMBL document CHEMBL1781935, “Amberlite-IRA-402 (OH) ion exchange resin mediated synthesis of indolizines, pyrrolo [1,2-a] quinolines and isoquinolines: antibacterial and antifungal evaluation of the products” (2011).
In brackets after ≈: the same amount, converted by molar mass. Activity calls are given as the source filed them. The calls are words filed in the database; no cut-off is given here.

Columns and labels:
Escherichia coli [1] = test: Antibacterial activity against Escherichia coli ATCC 25938; format: functional
In short: (§1)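 MIC by broth and agar dilution. Broth: 0.1 ml suspension (2 × 10^6 cfu/ml) in Mueller-Hinton broth with test drug at 1–1000 µg/ml, 37 °C overnight. Agar: serial drug dilutions in Mueller-Hinton agar, spot-inoculated with 2 × 10^6 cfu/spot, 37 °C for 24 h. MIC was the lowest concentration with no visible growth. Antibiotic controls were included.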

Klebsiella pneumoniae [2] = test: Antibacterial activity against Klebsiella pneumoniae isolate J/1/4; format: functional; in short: as §1
Staphylococcus aureus [3] = test: Antibacterial activity against Staphylococcus aureus ATCC 25923; format: functional; in short: as §1
Pseudomonas aeruginosa [4] = test: Antibacterial activity against Pseudomonas aeruginosa ATCC 27853; format: functional; in short: as §1
Vibrio cholerae [5] = test: Antibacterial activity against Vibrio cholerae isolate 7201; format: functional
Bacillus subtilis [6] = test: Antibacterial activity against Bacillus subtilis UC564; format: functional; in short: as §1
Shigella dysenteriae [7] = test: Antibacterial activity against Shigella dysenteriae isolate 3; format: functional
Enterococcus faecalis [8] = test: Antibacterial activity against Streptococcus faecalis isolate 29212; format: functional; in short: as §1
Shigella flexneri [9] = test: Antibacterial activity against Shigella flexneri DN13; format: functional; in short: as §1
Salmonella typhi [10] = test: Antibacterial activity against Salmonella typhi DIRW; format: functional, Salmonella enterica subsp. enterica serovar Typhi
Vibrio parahaemolyticus [11] = test: Antibacterial activity against Vibrio parahaemolyticus isolate 72016; format: functional; in short: as §1
Micrococcus luteus [12] = test: Antibacterial activity against Micrococcus luteus AGD1; format: functional; in short: as §1
Salmonella typhimurium [13] = test: Antibacterial activity against Salmonella Typhimurium isolate 11; format: functional, Salmonella enterica subsp. enterica serovar Typhimurium; in short: as §1
Escherichia coli [14] = test: Antibacterial activity against Escherichia coli ATCC 25938 at 1 to 1000 ug/ml after overnight incubation by disc diffusion method; format: functional
In short: (§2)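 Disc diffusion on Mueller-Hinton agar. Plates seeded with 0.1 ml bacterial suspension (2 × 10^6 cfu/ml). Sterile 6 mm paper discs were impregnated with compound solutions at 1–1000 µg/ml and incubated at 37 °C overnight. Read-out was the diameter of the clear inhibition zone. Stocks were 1 mg/ml in 4% Tween 80 or 4% propylene glycol.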

Klebsiella pneumoniae [15] = test: Antibacterial activity against Klebsiella pneumoniae isolate J/1/4 at 1 to 1000 ug/ml after overnight incubation by disc diffusion method; format: functional; in short: as §2
Staphylococcus aureus [16] = test: Antibacterial activity against Staphylococcus aureus ATCC 25923 at 1 to 1000 ug/ml after overnight incubation by disc diffusion method; format: functional; in short: as §2
Pseudomonas aeruginosa [17] = test: Antibacterial activity against Pseudomonas aeruginosa ATCC 27853 at 1 to 1000 ug/ml after overnight incubation by disc diffusion method; format: functional; in short: as §2
Vibrio cholerae [18] = test: Antibacterial activity against Vibrio cholerae isolate 7201 at 1 to 1000 ug/ml after overnight incubation by disc diffusion method; format: functional
Vibrio cholerae [19] = test: Antibacterial activity against Vibrio cholerae isolate 720 at 1 to 1000 ug/ml after overnight incubation by disc diffusion method; format: functional
Bacillus subtilis [20] = test: Antibacterial activity against Bacillus subtilis UC564 at 1 to 1000 ug/ml after overnight incubation by disc diffusion method; format: functional; in short: as §2
Shigella dysenteriae [21] = test: Antibacterial activity against Shigella dysenteriae isolate 3 at 1 to 1000 ug/ml after overnight incubation by disc diffusion method; format: functional
Enterococcus faecalis [22] = test: Antibacterial activity against Enterococcus faecalis isolate 29212 at 1 to 1000 ug/ml after overnight incubation by disc diffusion method; format: functional; in short: as §2
Shigella flexneri [23] = test: Antibacterial activity against Shigella flexneri DN13 at 1 to 1000 ug/ml after overnight incubation by disc diffusion method; format: functional; in short: as §2
Salmonella typhi [24] = test: Antibacterial activity against Salmonella typhi DIRW at 1 to 1000 ug/ml after overnight incubation by disc diffusion method; format: functional; details: Salmonella enterica subsp. enterica serovar Typhi
Vibrio parahaemolyticus [25] = test: Antibacterial activity against Vibrio parahaemolyticus isolate 72016 at 1 to 1000 ug/ml after overnight incubation by disc diffusion method; format: functional; in short: as §2
Micrococcus luteus [26] = test: Antibacterial activity against Micrococcus luteus AGD1 at 1 to 1000 ug/ml after overnight incubation by disc diffusion method; format: functional; in short: as §2
Salmonella typhimurium [27] = test: Antibacterial activity against Salmonella Typhimurium isolate 11 at 1 to 1000 ug/ml after overnight incubation by disc diffusion method; format: functional, organism-based; details: Salmonella enterica subsp. enterica serovar Typhimurium; in short: as §2

Compound | MIC (Escherichia coli [1]) | MIC (Klebsiella pneumoniae [2]) | MIC (Staphylococcus aureus [3]) | MIC (Pseudomonas aeruginosa [4]) | MIC (Vibrio cholerae [5]) | MIC (Bacillus subtilis [6]) | MIC (Shigella dysenteriae [7]) | MIC (Enterococcus faecalis [8]) | MIC (Shigella flexneri [9]) | MIC (Salmonella typhi [10]; Salmonella enterica) | MIC (Vibrio parahaemolyticus [11]) | MIC (Micrococcus luteus [12]) | MIC (Salmonella typhimurium [13]; Salmonella enterica) | other results
CCOC(=O)c1cc2ccccn2c1C(=O)c1ccccc1 | > 500 µg/mL | > 500 µg/mL | > 500 µg/mL | > 500 µg/mL | > 500 µg/mL | > 500 µg/mL | > 500 µg/mL | > 500 µg/mL | > 500 µg/mL | > 500 µg/mL | > 500 µg/mL | > 500 µg/mL | > 500 µg/mL | 
COC(=O)c1cc(C(=O)c2ccccc2)n2ccc3ccccc3c12 | 500 µg/mL (≈ 1520 µM) | 256 µg/mL (≈ 777 µM) | 128 µg/mL (≈ 389 µM) | 128 µg/mL (≈ 389 µM) | 256 µg/mL (≈ 777 µM) | 256 µg/mL (≈ 777 µM) | 256 µg/mL (≈ 777 µM) | 256 µg/mL (≈ 777 µM) | 128 µg/mL (≈ 389 µM) | 256 µg/mL (≈ 777 µM) | 256 µg/mL (≈ 777 µM) | > 500 µg/mL | 500 µg/mL (≈ 1520 µM) | 
GENTAMICIN | 0.25 µg/mL | 2 µg/mL | 1 µg/mL | 2 µg/mL | 0.5 µg/mL | 4 µg/mL | 1 µg/mL | 0.5 µg/mL | 1 µg/mL |  | 1 µg/mL | 8 µg/mL |  | MIC (Salmonella typhi [10]; Salmonella enterica subsp. enterica serovar Typhi): 1 µg/mL; MIC (Salmonella typhimurium [13]; Salmonella enterica subsp. enterica serovar Typhimurium): 1 µg/mL
N#Cc1cc(C(=O)c2ccccc2)n2ccc3ccccc3c12 | 256 µg/mL (≈ 864 µM) | 32 µg/mL (≈ 108 µM) | 256 µg/mL (≈ 864 µM) | 64 µg/mL (≈ 216 µM) | 32 µg/mL (≈ 108 µM) | 128 µg/mL (≈ 432 µM) | > 500 µg/mL | > 500 µg/mL | > 500 µg/mL | > 500 µg/mL | > 500 µg/mL | > 500 µg/mL | > 500 µg/mL | diameter of the inhibition zone (DIZ) (Escherichia coli [14]): 8 mm; diameter of the inhibition zone (DIZ) (Klebsiella pneumoniae [15]): 11 mm; diameter of the inhibition zone (DIZ) (Staphylococcus aureus [16]): 7.5 mm; diameter of the inhibition zone (DIZ) (Pseudomonas aeruginosa [17]): 9.5 mm; diameter of the inhibition zone (DIZ) (Vibrio cholerae [18]): 11 mm; diameter of the inhibition zone (DIZ) (Vibrio cholerae [19]): 11 mm; diameter of the inhibition zone (DIZ) (Bacillus subtilis [20]): 7.5 mm; diameter of the inhibition zone (DIZ) (Shigella dysenteriae [21]): inactive; diameter of the inhibition zone (DIZ) (Enterococcus faecalis [22]): inactive; diameter of the inhibition zone (DIZ) (Shigella flexneri [23]): inactive; diameter of the inhibition zone (DIZ) (Salmonella typhi [24]): inactive; diameter of the inhibition zone (DIZ) (Vibrio parahaemolyticus [25]): inactive; diameter of the inhibition zone (DIZ) (Micrococcus luteus [26]): inactive; diameter of the inhibition zone (DIZ) (Salmonella typhimurium [27]): inactive
COC(=O)c1cc2ccccn2c1C(=O)c1ccccc1 | > 500 µg/mL | > 500 µg/mL | > 500 µg/mL | > 500 µg/mL | > 500 µg/mL | > 500 µg/mL | > 500 µg/mL | > 500 µg/mL | > 500 µg/mL | > 500 µg/mL | > 500 µg/mL | > 500 µg/mL | > 500 µg/mL | 
COC(=O)c1cc2ccc3ccccc3n2c1C(=O)c1ccccc1 | > 500 µg/mL | > 500 µg/mL | > 500 µg/mL | > 500 µg/mL | > 500 µg/mL | > 500 µg/mL | > 500 µg/mL | > 500 µg/mL | > 500 µg/mL | > 500 µg/mL | > 500 µg/mL | > 500 µg/mL | > 500 µg/mL | 
CCOC(=O)c1c(C(=O)OCC)c2c3ccccc3ccn2c1C(=O)c1ccccc1 | 128 µg/mL (≈ 308 µM) | 128 µg/mL (≈ 308 µM) | 500 µg/mL (≈ 1200 µM) | 500 µg/mL (≈ 1200 µM) | 500 µg/mL (≈ 1200 µM) | 256 µg/mL (≈ 616 µM) | > 500 µg/mL | > 500 µg/mL | 256 µg/mL (≈ 616 µM) | 128 µg/mL (≈ 308 µM) | 128 µg/mL (≈ 308 µM) | > 500 µg/mL | > 500 µg/mL | 
